Source: ChEMBL document CHEMBL3286282, “Synthesis and antiproliferative activity of novobiocin analogues as potential hsp90 inhibitors” (Eur J Med Chem, 2014)
One block for each compound: values may come before it. Activity calls are given as the source filed them. The calls are words filed in the database; no cut-off is given here.

Legend:
[1] = tested on: MCF7; assay: Antiproliferative activity against ER-positive human MCF7 cells assessed as cell viability at 0.1 mM after 72 hrs by MTT assay; type: functional; settings: MCF7, 72 h, read-out: Activity
Method in brief: (§1)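 MCF-7 (ER-positive) cells in DMEM with 2 mM L-glutamine, penicillin/streptomycin and 10% charcoal-treated FCS, seeded at 2500-5000 cells/well. Drugs added 24 h later in serial dilutions from 10 mM DMSO stocks, then exposed 72 h. MTT (500 µg/mL) for 3 h at 37 °C, formazan dissolved in DMSO, A570 read minus A650. Sextuplicates, three experiments.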

[2] = Retardation factor of the compound using CH2Cl2 as solvent system; type: physicochemical
[3] = tested on: MCF7; assay: Growth inhibition of ER-positive human MCF7 cells after 72 hrs by MTT assay; type: functional; settings: MCF7, 72 h; method in brief: as §1
[4] = Retardation factor of the compound using CH2Cl2/MeOH at ratio of 95:5 as solvent system; type: physicochemical
[5] = Retardation factor of the compound using Et2O/c-hexane at ratio of 8:2 as solvent system; type: physicochemical
[6] = tested on: MCF7; assay: Cell cycle arrest in human MCF7 cells assessed as accumulation at G2/M phase at 100 uM after 48 hrs by flow cytometry (reference value: 7%); type: functional
Method in brief: (§2)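 MCF-7 cells at 1.3 x 10^5 cells/mL exposed to 100 µM for 48 or 72 h, with DMSO control. Cells fixed in PBS/ethanol (30/70), then 10^4 cells incubated 30 min in PBS/0.2% Triton X-100/1 mM EDTA with propidium iodide (50 µg/mL) and RNase (0.5 mg/mL). Flow cytometry gave % cells per phase, with sub-G1 counted as apoptotic. Mean of two independent experiments.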

[7] = tested on: MDA-MB-231; assay: Growth inhibition of ER-negative human MDA-MB-231 cells after 72 hrs by MTT assay; type: functional; settings: MDA-MB-231, 72 h
Method in brief: (§3)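 ER-negative MDA-MB-231 cells and tamoxifen- or Faslodex-resistant MCF-7 cells, grown in DMEM with 10% charcoal-treated FCS and seeded at 2500-5000 cells/well. Drug serial dilutions added after 24 h from 10 mM DMSO stocks. After 72 h, MTT at 500 µg/mL for 3 h at 37 °C, then A570 read minus A650.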

[8] = tested on: MCF7; assay: Antiproliferative activity against human MCF7 cells assessed as inhibition of cell proliferation; type: functional, cell-based
[9] = tested on: IGROV-1; assay: Antiproliferative activity against human IGROV1 cells assessed as inhibition of cell proliferation; type: functional, cell-based
[10] = tested on: Ishikawa; assay: Antiproliferative activity against human Ishikawa cells assessed as inhibition of cell proliferation; type: functional, cell-based
[11] = tested on: LP-1; assay: Growth inhibition of human LP-1 cells after 72 hrs by MTS assay; type: functional; settings: LP-1, 72 h
Method in brief: (§4)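 Myeloma RPMI 8226 and LP-1 cells and prostate PC-3 cells, grown in RPMI 1640 with 2 mM L-glutamine and 10% heat-inactivated FBS, seeded at 2500-5000 cells/well. Drug dilutions added after 24 h. After 72 h, MTS reagent added and A492 read 2 or 3 h later. Run in triplicate, with each experiment done at least twice. GI50 taken relative to vehicle-treated cells.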

[12] = tested on: MCF7; assay: Cell cycle arrest in human MCF7 cells assessed as accumulation at G0/G1 phase at 100 uM after 72 hrs by flow cytometry (reference value: 60.5%); type: functional; method in brief: as §2
[13] = tested on: MCF7; assay: Cell cycle arrest in human MCF7 cells assessed as accumulation at G2/M phase at 100 uM after 72 hrs by flow cytometry (reference value: 19%); type: functional; method in brief: as §2
[14] = tested on: MCF7; assay: Cell cycle arrest in human MCF7 cells assessed as accumulation at G0/G1 phase at 100 uM after 48 hrs by flow cytometry (reference value: 87%); type: functional; method in brief: as §2
[15] = tested on: MCF7; assay: Cell cycle arrest in human MCF7 cells assessed as accumulation at S phase at 100 uM after 48 hrs by flow cytometry (reference value: 6%); type: functional; method in brief: as §2
[16] = tested on: MDA-MB-231; assay: Antiproliferative activity against human MDA-MB-231 cells assessed as inhibition of cell proliferation; type: functional, cell-based
[17] = tested on: MCF7; assay: Cell cycle arrest in human MCF7 cells assessed as accumulation at S phase at 100 uM after 72 hrs by flow cytometry (reference value: 20.5%); type: functional; method in brief: as §2
[18] = tested on: RPMI-8226; assay: Growth inhibition of human RPMI8226 cells after 72 hrs by MTS assay; type: functional; settings: RPMI-8226, 72 h; method in brief: as §4
[19] = tested on: MCF7; assay: Cell cycle arrest in human MCF7 cells assessed as accumulation at subG1 phase at 100 uM after 72 hrs by flow cytometry (reference value: 9.5%); type: functional; method in brief: as §2
[20] = tested on: Caco-2; assay: Antiproliferative activity against human Caco2 cells assessed as inhibition of cell proliferation; type: functional, cell-based
[21] = tested on: PC-3; assay: Growth inhibition of human PC3 cells after 72 hrs by MTS assay; type: functional; settings: PC-3, 72 h; method in brief: as §4
[22] = tested on: MCF7; assay: Cell cycle arrest in human MCF7 cells assessed as accumulation at subG1 phase at 100 uM after 48 hrs by flow cytometry (reference value: 5%); type: functional; method in brief: as §2
[23] = Retardation factor of the compound using c-hexane/AcOEt at ratio of 6:4 as solvent system; type: physicochemical
[24] = Retardation factor of the compound using CH2Cl2/MeOH at ratio of 9:1 as solvent system; type: physicochemical
[25] = tested on: MCF7; assay: Growth inhibition of tamoxifen-resistant human MCF7 cells after 72 hrs by MTT assay; type: functional; settings: MCF7, 72 h; method in brief: as §3
[26] = tested on: MCF7; assay: Growth inhibition of Faslodex-resistant human MCF7 cells after 72 hrs by MTT assay; type: functional; settings: MCF7, 72 h; method in brief: as §3
[27] = tested on: MCF7; assay: Ratio of novobiocin GI50 to compound GI50 for human MCF7 cells; type: functional
[28] = molecular target: Heat shock protein HSP 90-beta (Homo sapiens) (UniProt P08238); assay: Inhibition of HSP90 in human MCF7 cells assessed as ER-alpha degradation at 100 uM after 24 hrs by western blot analysis in presence of proteasome inhibitor MG132; type: cell-based
Chain of Heat shock protein HSP 90-beta (Homo sapiens) (P08238 whole entry): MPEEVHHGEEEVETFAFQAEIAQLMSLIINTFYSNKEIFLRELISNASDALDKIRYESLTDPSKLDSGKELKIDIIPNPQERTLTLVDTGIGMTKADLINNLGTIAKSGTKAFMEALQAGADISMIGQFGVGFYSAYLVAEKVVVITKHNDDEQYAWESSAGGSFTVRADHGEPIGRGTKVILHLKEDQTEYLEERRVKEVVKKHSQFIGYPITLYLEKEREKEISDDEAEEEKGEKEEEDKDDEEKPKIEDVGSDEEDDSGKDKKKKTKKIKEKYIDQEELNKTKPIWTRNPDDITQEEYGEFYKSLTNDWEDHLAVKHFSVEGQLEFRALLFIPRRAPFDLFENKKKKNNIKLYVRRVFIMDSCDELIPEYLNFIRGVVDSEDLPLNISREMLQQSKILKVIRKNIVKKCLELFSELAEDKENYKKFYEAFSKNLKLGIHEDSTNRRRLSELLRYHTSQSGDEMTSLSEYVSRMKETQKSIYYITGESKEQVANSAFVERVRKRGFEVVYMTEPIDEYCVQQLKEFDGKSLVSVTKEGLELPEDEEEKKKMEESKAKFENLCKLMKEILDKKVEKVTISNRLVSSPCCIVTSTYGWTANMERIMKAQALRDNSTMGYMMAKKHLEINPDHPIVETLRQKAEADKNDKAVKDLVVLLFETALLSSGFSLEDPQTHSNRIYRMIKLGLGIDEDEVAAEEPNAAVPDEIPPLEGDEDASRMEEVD
Method in brief: (§5)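 MCF-7 cells grown to 50% confluence, exposed to 100 µM for 24 h with or without MG132 (5 µM). Lysed in Tris-HCl pH 7.5/NaCl/EGTA/Triton X-100 buffer with phosphatase and protease inhibitors. 20 µg protein run on SDS-PAGE. ERα probed with D12 monoclonal antibody (1 µg/mL, overnight 4 °C), detected by biotin/avidin-peroxidase. Nonspecific band used as loading control; DMSO as vehicle.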

[29] = molecular target: Heat shock protein HSP 90-beta (Homo sapiens) (UniProt P08238); assay: Inhibition of HSP90 in human MCF7 cells assessed as ER-alpha degradation at 100 uM after 24 hrs by western blot analysis; type: cell-based; method in brief: as §5
[30] = molecular target: Heat shock protein HSP 90-beta (Homo sapiens) (UniProt P08238); assay: Inhibition of HSP90 in human MCF7 cells assessed as induction of Cdk4 degradation at 100 uM after 24 hrs by western blot analysis; type: cell-based
[31] = molecular target: Heat shock protein HSP 90-beta (Homo sapiens) (UniProt P08238); assay: Inhibition of HSP90 in human MCF7 cells assessed as induction of Her2 degradation at 100 uM after 24 hrs by western blot analysis; type: cell-based
[32] = molecular target: Heat shock protein HSP 90-beta (Homo sapiens) (UniProt P08238); assay: Inhibition of HSP90 in human MCF7 cells assessed as induction of Raf degradation at 100 uM after 24 hrs by western blot analysis; type: cell-based
[33] = Retardation factor of the compound using CH2Cl2/c-hexane at ratio of 9:1 as solvent system; type: physicochemical
[34] = Retardation factor of the compound using Et2O as solvent system; type: physicochemical
[35] = Retardation factor of the compound using CH2Cl2/AcOEt at ratio of 95:5 as solvent system; type: physicochemical
[36] = Retardation factor of the compound using CH2Cl2/AcOEt at ratio of 9:1 as solvent system; type: physicochemical
[37] = Retardation factor of the compound using c-hexane/AcOEt at ratio of 8:2 as solvent system; type: physicochemical

Compound: COc1ccc(C#Cc2cc3c(OS(=O)(=O)c4ccc(C)cc4)c(NC(=O)c4ccc5c(c4)CCC(C)(C)O5)c(=O)oc3c(C)c2OC)cc1
viability at 100 µM [1]: 89% | Rf [2]: 0.2

Compound: Cc1ccc(S(=O)(=O)Oc2c(NC(=O)c3ccc4c(c3)CCC(C)(C)O4)c(=O)oc3c(C)c(O)c(Br)cc23)cc1
viability at 100 µM [1]: 65% | Rf [23]: 0.39

Compound: COc1c(C#Cc2ccccc2)cc2c(OS(=O)(=O)c3ccc(C)cc3)c(NC(=O)c3ccc4c(c3)CCC(C)(C)O4)c(=O)oc2c1C
viability at 100 µM [1]: 90% | Rf [33]: 0.1

Compound: C#Cc1cc2c(OS(=O)(=O)c3ccc(C)cc3)c(NC(=O)c3ccc4c(c3)CCC(C)(C)O4)c(=O)oc2c(C)c1OC
viability at 100 µM [1]: 82% | Rf [35]: 0.5

Compound: Cc1c(O)ccc2c(OS(=O)(=O)c3cccs3)c(NC(=O)c3ccc4c(c3)CCC(C)(C)O4)c(=O)oc12
viability at 100 µM [1]: 62% | Rf [36]: 0.23

Compound: Cc1c(O)ccc2c(OS(=O)(=O)c3ccc4cccnc4c3)c(NC(=O)c3ccc4c(c3)CCC(C)(C)O4)c(=O)oc12
viability at 100 µM [1]: 22% | GI50 [3]: 64 µM | Rf [36]: 0.28 | ER-alpha degradation (active/inactive) [29]: Active

Compound: COc1c(Br)cc2c(OC)c(NC(=O)c3ccc4c(c3)CCC(C)(C)O4)c(=O)oc2c1C
viability at 100 µM [1]: 90% | Rf [37]: 0.19 | Rf [35]: 0.59

More lines, main results first:

GI50 [3]: 260 µM
Compound: CO[C@@H]1[C@@H](OC(N)=O)[C@@H](O)[C@H](Oc2ccc3c(O)c(NC(=O)c4ccc(O)c(CC=C(C)C)c4)c(=O)oc3c2C)OC1(C)C [NOVOBIOCIN]

Rf [4]: 0.2
Compound: Cc1c(O)ccc2c(NCCN3CCOCC3)c(NC(=O)c3ccc4c(c3)CCC(C)(C)O4)c(=O)oc12
viability at 100 µM [1]: 87%

Rf [5]: 0.17
Compound: CC(=O)OC[C@H]1O[C@@H](Oc2ccc3c(N)c(NC(=O)c4ccc5c(c4)CCC(C)(C)O5)c(=O)oc3c2C)[C@H](OC(C)=O)[C@@H](OC(C)=O)[C@@H]1OC(C)=O
viability at 100 µM [1]: 71%

GI50 [7]: 2 µM | IC50 [8]: 7 µM | GI50 [3]: 7 µM | IC50 [16]: 2 µM | GI50 [18]: 5 µM | IC50 [20]: 8 µM | GI50 [21]: 10 µM
Compound: COc1ccc(C(=O)Nc2cc3cc(Br)ccc3n(C)c2=O)cc1
Activity [6]: 48% | viability at 100 µM [1]: 10% | IC50 [9]: 5 µM | IC50 [10]: 2 µM | GI50 [11]: 6.2 µM | Activity [12]: 40.43% | Activity [13]: 41.5% | Activity [14]: 34.81% | Activity [15]: 17.14% | Activity [17]: 18.09% | Activity [19]: 47% | Activity [22]: 29.5%

Rf [24]: 0.22
Compound: COc1c(C#CCN(C)C)cc2c(OS(=O)(=O)c3ccc(C)cc3)c(NC(=O)c3ccc4c(c3)CCC(C)(C)O4)c(=O)oc2c1C
viability at 100 µM [1]: 96%

GI50 [25]: 30 µM | GI50 [7]: 10 µM | GI50 [26]: 25 µM | Rf [5]: 0.14 | GI50 [3]: 6 µM | inhibition [28]: inactive | ER-alpha degradation (active/inactive) [29]: Active | inhibition [30]: inactive | inhibition [31]: inactive | GI50 [18]: 2.5 µM | GI50 [21]: 25 µM | inhibition [32]: inactive
Compound: CC(=O)OC[C@H]1O[C@@H](Oc2ccc3c(OS(=O)(=O)c4ccc(C)cc4)c(NC(=O)c4ccc5c(c4)CCC(C)(C)O5)c(=O)oc3c2C)[C@H](OC(C)=O)[C@@H](OC(C)=O)[C@@H]1OC(C)=O
Activity [6]: 55% | viability at 100 µM [1]: 10% | GI50 [11]: 5 µM | Activity [12]: 30% | Activity [13]: 60% | Ratio [27]: 40 | Activity [14]: 40% | Activity [15]: 5.5% | Activity [17]: 9.5% | Activity [19]: 27% | Activity [22]: 13%

GI50 [3]: 67 µM | Rf [34]: 0.3 | ER-alpha degradation (active/inactive) [29]: Active
Compound: Cc1c(O)ccc2c(OS(=O)(=O)c3ccc4ccccc4c3)c(NC(=O)c3ccc4c(c3)CCC(C)(C)O4)c(=O)oc12
viability at 100 µM [1]: 33%

Rf [35]: 0.48
Compound: COc1cc(C#Cc2cc3c(OS(=O)(=O)c4ccc(C)cc4)c(NC(=O)c4ccc5c(c4)CCC(C)(C)O5)c(=O)oc3c(C)c2OC)cc(OC)c1OC
viability at 100 µM [1]: 92%

Rf [23]: 0.14
Compound: Cc1c(O)ccc2c(OS(C)(=O)=O)c(NC(=O)c3ccc4c(c3)CCC(C)(C)O4)c(=O)oc12
viability at 100 µM [1]: 61%

Rf [2]: 0.27
Compound: COc1ccc(-c2cc3c(OS(=O)(=O)c4ccc(C)cc4)c(NC(=O)c4ccc5c(c4)CCC(C)(C)O5)c(=O)oc3c(C)c2OC)cc1
viability at 100 µM [1]: 89%

inhibition [28]: inactive | ER-alpha degradation (active/inactive) [29]: Active
Compound: Cc1ccc(S(=O)(=O)Oc2c(NC(=O)c3ccc4c(c3)CCC(C)(C)O4)c(=O)oc3c(C)c(O)ccc23)cc1
